What is called inhibition is how much of the control response was suppressed. The bioavailability is the share of a dose that reaches the circulation, judged against a reference dose that is usually intravenous. A word on the IC50: it is the point on the concentration scale where inhibition reaches its midpoint. One may read the MRT as the average time that molecules of a dose stay in the body. For orientation: thermodynamic solubility means the concentration in solution at equilibrium with solid. The term efflux ratio denotes a quotient of directional permeabilities that is used to spot active efflux.

Results on one compound are retold here after ChEMBL document CHEMBL3414472, “Synthesis, SAR, and series evolution of novel oxadiazole-containing 5-lipoxygenase activating protein inhibitors: discovery of 2-[4-(3-{(r)-1-[4-(2-amino-pyrimidin-5-yl)-phenyl]-1-cyclopropyl-ethyl}-[1,2,4]oxadiazol-5-yl)-pyrazol-1-yl]-N,N-dimethyl-acetamide (BI 665915)” (J Med Chem, 2015).

Data set [1] concerns the target T1, Leukotriene B4 receptor 2 (Homo sapiens) (UniProt Q9NPC1).
T1 sequence (whole entry): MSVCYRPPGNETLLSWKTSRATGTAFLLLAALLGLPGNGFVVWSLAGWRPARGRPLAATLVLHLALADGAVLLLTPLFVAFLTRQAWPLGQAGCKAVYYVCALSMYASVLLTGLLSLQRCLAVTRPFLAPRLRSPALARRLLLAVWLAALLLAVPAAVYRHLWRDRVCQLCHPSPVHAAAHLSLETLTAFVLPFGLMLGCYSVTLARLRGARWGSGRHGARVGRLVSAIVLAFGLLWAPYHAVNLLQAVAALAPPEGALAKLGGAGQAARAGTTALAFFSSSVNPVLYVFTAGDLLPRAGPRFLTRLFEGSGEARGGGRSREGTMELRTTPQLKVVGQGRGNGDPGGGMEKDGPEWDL
Briefly: Inhibition of BLT2 (unknown origin) at 10 uM relative to control.

A short description of data set [2]: Volume of distribution at steady state in cynomolgus monkey at 1 mg/kg, iv and 10 mg/kg, po. The class given is ADME, organism-based, Macaca fascicularis. The note with it: in vivo, read-out: Vdss. The method, boiled down: (§1)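 iv 1 mg/kg in 70 % PEG; po 10 mg/kg as suspension in 0.5 % methyl cellulose/0.015 % Tween. Blood sampled at 11 timepoints (0, 5, 15, 30 min, 1, 2, 4, 6, 8, 12, 24 h) per dose; mean of n = 3. Clearance expressed as percent of hepatic blood flow.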

Data set [3] is described as follows: Oral bioavailability in rat at 10 mg/kg. The data set is classed as ADME, organism-based. The note with it: in vivo. The method, boiled down: as §1
Data set [4] concerns the target T2, Cytochrome P450 3A4 (Homo sapiens, UniProt P08684). The data set can be described thus: Time-dependent inhibition of CYP3A4 in human liver microsomes using midazolam as substrate up to 100 uM by LC/MS/MS analysis. The class given is ADME. The gist of the method: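 Primary incubation: 0.1 mg/ml human liver microsomes, 100 mM phosphate pH 7.4, 1 mM NADPH, 37 °C, compound 0 to 100 µM (7 concentrations). Aliquots taken at 0, 1, 3, 5, 15, 30 min into secondary incubation with 15 µM midazolam and 1 mM NADPH, quenched after 8 min; 1'-hydroxymidazolam measured by LC/MS/MS against a d4 internal standard.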
Background: Liver microsomes are vesicles of endoplasmic reticulum, rich in cytochrome P450 enzymes.

A further data set deals with Cytochrome P450 2D6 (Homo sapiens, UniProt P10635). Briefly: Inhibition of CYP2D6 in human liver microsomes using dextromethorphan as substrate preincubated for 10 mins followed by NADPH addition measured after 6 mins. The data set is classed as ADME. The gist of the method:
(§2)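 Human liver microsomes (0.05 mg/mL protein) with cocktail substrates: 4 µM diclofenac (2C9), 3 µM dextromethorphan (2D6), 2.5 µM midazolam (3A4). Compound in 0.1 M potassium phosphate pH 7.4 preincubated 10 min at 37 °C; NADPH added, reaction 6 min at 37 °C.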

Data set [5] in a line: Clearance in human hepatocytes at 1 uM measured over 6 hrs by LC/MS analysis relative to hepatic blood flow. The class given is ADME, cell-based, Liver, Hepatocyte. The note with it: read-out: CLH. The gist of the method: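 Cryopreserved human hepatocytes (1 million cells/mL) incubated with compound (1 µM) at 37 °C; compound remaining measured by LC/MS over duplicate 6-timepoint curves (0 to 6 h). The slope is taken from ln % remaining versus time. Clearance is expressed as percent of hepatic blood flow.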

Data set [6] addresses Leukotriene B4 receptor 1 (Homo sapiens) (UniProt Q15722). The data set can be described thus: Inhibition of BLT1 (unknown origin) at 10 uM relative to control.
Data set [7] in a line: Mean residence time in dog at 1 mg/kg, iv. Also noted: dose 1 mg/kg, route intravenous. The note with it: in vivo. The data set is classed as ADME, organism-based, Canis lupus familiaris. The method, boiled down:
as §1

Data set [8] has as its target T3, Arachidonate 5-lipoxygenase-activating protein (Homo sapiens, UniProt P20292).
T3 sequence (P20292 whole entry): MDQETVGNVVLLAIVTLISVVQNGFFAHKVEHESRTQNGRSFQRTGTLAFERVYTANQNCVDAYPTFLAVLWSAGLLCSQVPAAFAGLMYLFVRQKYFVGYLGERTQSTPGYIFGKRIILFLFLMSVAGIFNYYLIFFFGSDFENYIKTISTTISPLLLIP
The data set can be described thus: Inhibition of FLAP in calcimycin-stimulated human whole blood assessed as inhibition of LTB4 synthesis preincubated for 15 mins followed by calcimycin stimulation measured after 30 mins. The gist of the method:
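Heparinized human volunteer blood preincubated with compound 15 min at 37 °C, 5 % CO2; calcimycin 100 µM final, 30 min at 37 °C; spun 2000 rpm 5 min at 4 °C. Supernatant LTB4 measured by HTRF competition (LTB4-XL665 plus anti-LTB4 cryptate, 2 h room temperature). Geometric mean (n ≥ 3) of duplicate 10-point curves.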

Data set [9] addresses Prostaglandin G/H synthase 1 (Homo sapiens) (UniProt P23219). Briefly: Inhibition of cyclooxygenase-1 (unknown origin) at 10 uM relative to control.
Data set [10] in a line: Aqueous equilibrium solubility of the compound in crystalline form in citric acid/disodium phosphate buffer at pH 6.8 after 24 hrs of rotation by HPLC analysis. The data set is classed as physicochemical. The gist of the method: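 Saturated solution of crystalline material in citric acid/disodium phosphate buffer pH 6.8 rotated 24 h; after centrifugation and filtration, dissolved concentration measured by HPLC.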

Data set [11] addresses T2, Cytochrome P450 3A4. The data set can be described thus: Inhibition of CYP3A4 in human liver microsomes using midazolam as substrate preincubated for 10 mins followed by NADPH addition measured after 6 mins. The class given is ADME. The method, boiled down:
as §2

A short description of data set [12]: Mean residence time in rat at 1 mg/kg, iv. The class given is ADME, organism-based. Also noted: dose 1 mg/kg, route intravenous. The note with it: in vivo. The gist of the method:
as §1

Another data set deals with Cynomolgus monkey. The data set can be described thus: Clearance in cynomolgus monkey at 1 mg/kg, iv and 10 mg/kg, po relative to hepatic blood flow. The class given is ADME, organism-based, Macaca fascicularis, Liver. The note with it: in vivo. The gist of the method:
as §1

A short description of data set [13]: Plasma concentration in C57BL/6 mouse at 30 mg/kg, po after 2 hrs. The data set is classed as ADME, organism-based. Also noted: dose 30 mg/kg, route oral.
The next data set has as its system Hepatocyte. Briefly: Unbound clearance in human hepatocytes at 1 uM measured over 6 hrs by LC/MS analysis relative to hepatic blood flow. The data set is classed as ADME, cell-based, Liver. The gist of the method: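 Cryopreserved human hepatocytes (1 million cells/mL) with 1 µM compound at 37 °C for 6 h; compound remaining measured by LC/MS over a duplicate 6-timepoint (0 to 6 h) curve. Clearance derived from the ln(% remaining) vs time slope and corrected by the human plasma unbound fraction; expressed as percent of hepatic blood flow.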

The subject of another data set is Mus musculus. The data set can be described thus: In vivo inhibition of FLAP in C57BL/6 mouse assessed as LTB4 production in calcimycin-stimulated whole blood at 1 mg/kg, po after 2 hrs by ELISA (reference value: 100 +/- 13.3%). The data set is classed as functional. Also noted: scale not given: the % may be the effect or the level left.
Data set [14] in a line: Efflux ratio of permeability across human Caco2 cells. The note with it: Caco-2. The class given is ADME, cell-based. The gist of the method: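 Caco-2 cells were seeded at 1-2 x 10^5 cells/cm2 on 0.4 µm PET filter inserts and cultured 10 to 25 days. Compound in HTP-4 transport buffer was added to the apical or basolateral donor side for A-B or B-A transport. Donor and receiver samples were taken up to 2 h and measured by LC/MS/MS. Each value is from duplicate 6-timepoint curves (0 to 2 h).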
(Passage across Caco-2 layers is used to estimate intestinal permeability.)

A short description of data set [15]: Plasma concentration in C57BL/6 mouse at 1 mg/kg, po after 2 hrs. The data set is classed as ADME, organism-based. On the set-up: dose 1 mg/kg, route oral.
Data set [16] is described as follows: Mean residence time in cynomolgus monkey at 1 mg/kg, iv. The data set is classed as ADME, organism-based, Macaca fascicularis. Also noted: dose 1 mg/kg, route intravenous. The note with it: in vivo. The gist of the method: as §1

Values after ≈ are worked out from the molar mass of the structure shown.

T2 sequence (P08684 whole entry): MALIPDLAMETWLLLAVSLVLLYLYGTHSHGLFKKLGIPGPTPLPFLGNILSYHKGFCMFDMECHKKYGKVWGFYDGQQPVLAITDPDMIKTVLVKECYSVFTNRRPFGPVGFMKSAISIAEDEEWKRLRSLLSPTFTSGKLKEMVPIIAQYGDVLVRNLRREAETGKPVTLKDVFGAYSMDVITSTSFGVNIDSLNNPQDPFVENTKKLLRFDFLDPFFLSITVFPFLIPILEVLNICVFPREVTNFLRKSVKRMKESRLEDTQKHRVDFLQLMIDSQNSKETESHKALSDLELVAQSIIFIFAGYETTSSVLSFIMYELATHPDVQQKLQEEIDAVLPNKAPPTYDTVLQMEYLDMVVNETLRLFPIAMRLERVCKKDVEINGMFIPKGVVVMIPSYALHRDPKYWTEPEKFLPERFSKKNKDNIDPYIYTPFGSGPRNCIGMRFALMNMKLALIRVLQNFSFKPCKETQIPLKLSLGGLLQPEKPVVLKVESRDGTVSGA
Chain of Cytochrome P450 2D6 (P10635 whole entry): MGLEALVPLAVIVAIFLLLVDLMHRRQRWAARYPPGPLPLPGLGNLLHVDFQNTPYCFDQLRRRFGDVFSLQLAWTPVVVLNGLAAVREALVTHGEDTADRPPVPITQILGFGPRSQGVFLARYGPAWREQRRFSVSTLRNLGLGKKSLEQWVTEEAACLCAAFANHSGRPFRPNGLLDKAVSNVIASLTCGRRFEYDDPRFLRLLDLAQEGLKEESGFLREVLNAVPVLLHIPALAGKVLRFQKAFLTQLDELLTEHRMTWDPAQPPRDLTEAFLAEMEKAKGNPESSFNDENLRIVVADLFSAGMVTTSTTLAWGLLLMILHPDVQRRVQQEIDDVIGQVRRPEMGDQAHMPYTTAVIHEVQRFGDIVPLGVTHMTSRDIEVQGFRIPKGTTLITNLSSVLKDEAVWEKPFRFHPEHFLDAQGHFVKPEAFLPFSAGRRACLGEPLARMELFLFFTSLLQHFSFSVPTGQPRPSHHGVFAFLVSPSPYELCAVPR
Chain of Leukotriene B4 receptor 1 (Homo sapiens) (Q15722 whole entry): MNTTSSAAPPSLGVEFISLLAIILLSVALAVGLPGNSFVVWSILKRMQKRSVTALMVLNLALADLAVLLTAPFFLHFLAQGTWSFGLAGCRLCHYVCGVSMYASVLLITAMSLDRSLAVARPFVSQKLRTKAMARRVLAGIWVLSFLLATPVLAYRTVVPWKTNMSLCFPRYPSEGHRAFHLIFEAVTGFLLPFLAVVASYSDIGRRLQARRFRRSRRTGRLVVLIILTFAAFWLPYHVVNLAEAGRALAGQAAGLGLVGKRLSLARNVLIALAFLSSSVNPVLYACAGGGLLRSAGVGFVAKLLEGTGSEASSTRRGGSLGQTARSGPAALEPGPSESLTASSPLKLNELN
Chain of Prostaglandin G/H synthase 1 (Homo sapiens) (P23219 whole entry): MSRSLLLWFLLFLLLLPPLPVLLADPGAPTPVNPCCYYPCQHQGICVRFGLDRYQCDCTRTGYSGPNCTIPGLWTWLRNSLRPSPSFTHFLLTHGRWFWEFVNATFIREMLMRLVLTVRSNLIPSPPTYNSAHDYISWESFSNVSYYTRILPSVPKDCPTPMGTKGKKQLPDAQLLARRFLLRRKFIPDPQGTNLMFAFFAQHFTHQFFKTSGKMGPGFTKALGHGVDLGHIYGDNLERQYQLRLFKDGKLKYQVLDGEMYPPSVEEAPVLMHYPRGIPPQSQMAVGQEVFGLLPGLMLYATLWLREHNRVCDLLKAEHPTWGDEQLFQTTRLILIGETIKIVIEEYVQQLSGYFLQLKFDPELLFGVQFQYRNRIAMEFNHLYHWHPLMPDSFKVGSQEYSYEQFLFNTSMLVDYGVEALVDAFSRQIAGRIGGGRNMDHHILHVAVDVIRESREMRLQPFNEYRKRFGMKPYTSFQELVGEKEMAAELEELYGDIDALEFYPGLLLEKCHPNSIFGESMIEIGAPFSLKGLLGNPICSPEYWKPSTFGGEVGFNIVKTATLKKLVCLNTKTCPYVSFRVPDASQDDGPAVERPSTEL

Take `CN(C)C(=O)Cn1cc(-c2nc([C@@](C)(c3ccc(-c4cnc(N)nc4)cc3)C3CC3)no2)cn1` [BI 665915]: the inhibition in [1], in [6] and in data set [9] was less than 50% throughout. Besides, the Vd in [2] amounted to 0.5 L/kg. In data set [3], this compound showed a bioavailability of 63%. The TDI result on Cytochrome P450 3A4 [4] is listed as “Not Active”. In addition, the figures for the IC50 (at Cytochrome P450 2D6; in data set [8]; on Cytochrome P450 3A4 [11]) were greater than 30 µM, 0.045 µM and greater than 30 µM, respectively. Besides, in data set [5], the hepatic extraction ratio at 6 h, 1 µM stood at 0.41. Further, the MRT in data set [7] worked out at 23 h; in [12], 3.1 h; in data set [16], 4.8 h. Moreover, the solubility (thermodynamic) at 24 h in [10] was 48 µg/mL (≈ 105 µM). In the data set with Cynomolgus monkey, the CL came out at 3.6%. For the same compound, the concentration at 2 h in data set [13] came out at 20.7 µM; in data set [15], 1.7 µM. The CL free in the data set on Hepatocyte was 8.7%. In the data set with Mus musculus, the Activity was 110.6%. Besides, the efflux ratio in [14] worked out at 1.9.
